According to ChEMBL document CHEMBL1124765, “Synthesis and biological properties of novel phosphotriesters: a new approach to the introduction of biologically active nucleotides into cells” (J Med Chem, 1990):
In brackets after ≈: the same amount, converted by molar mass.

Legend:
[1] = pKa value was determined; format: physicochemical
Mus musculus [2] = assay: Topical treatment of intracutaneous TK- herpes simplex virus type 1 of strain VMW 1837 infection of Nu/nu mice for mean day of appearance of skin lesions and/or paralysis of the hind legs at 3% concentration (v/v in DMSO); format: functional
Summary of the method: (§1)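 Inocula were TK⁻ HSV-1 at 10⁶ CCID50/0.05 mL or HSV-1 KOS at 10^4.7 PFU/0.05 mL. Test formulations in DMSO were applied topically four times daily for 5 days, starting at infection. Skin lesions, hind-leg paralysis and death were recorded daily for 28 (KOS) or 49 (TK⁻) days, with five mice per group.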

Human alphaherpesvirus 2 [3] = assay: Evaluated for the minimum inhibitory concentration (MIC) in primary rabbit kidney (PRK) by 50% against herpes simplex virus type-2 (HSV-2) with strains 196; format: functional
Summary of the method: (§2)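 Confluent primary rabbit kidney cell cultures infected with 100 CCID50 virus; after 1 h adsorption residual virus removed and cells incubated with varying compound concentrations. Cytopathogenicity scored when complete in infected untreated controls; MIC = concentration reducing virus-induced cytopathogenicity by 50%. Compounds tested as such or after preincubation in medium with 10% fetal calf serum, 24 h, 37 °C.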

Mus musculus [4] = assay: Topical treatment of intracutaneous HSV-1(KOS) herpes simplex virus type 1 infection of Nu/nu mice for mean day of appearance of skin lesions and/or paralysis of the hind legs at 0.3% concentration (v/v in DMSO); format: functional; summary of the method: as §1
Human alphaherpesvirus 1 [5] = assay: Evaluated for the minimum inhibitory concentration (MIC) in primary rabbit kidney (PRK) by 50% against herpes simplex virus type-1 (HSV-1) with strains F; format: functional; summary of the method: as §2
Human alphaherpesvirus 1 [6] = assay: Evaluated for the minimum inhibitory concentration (MIC) in primary rabbit kidney (PRK) by 50% against TK- herpes simplex virus type 1 (TK- HSV-1) with strain B2006; format: functional
Summary of the method: (§3)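 Confluent primary rabbit kidney cell monolayers were infected with 100 CCID50 of virus. After 1 h adsorption, residual virus was removed and cells were incubated with serial compound concentrations. Cytopathogenicity was scored once it reached completion in untreated infected controls. The endpoint was the concentration reducing virus-induced cytopathogenicity by 50%.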

Human alphaherpesvirus 1 [7] = assay: Evaluated for the minimum inhibitory concentration (MIC) in primary rabbit kidney (PRK) by 50% against herpes simplex virus type-1 (HSV-1) with strains KOS; format: functional; summary of the method: as §2
[8] = test system: Vesicular stomatitis virus; assay: Evaluated for the minimum inhibitory concentration (MIC) in primary rabbit kidney (PRK) by 50% against vesicular stomatitis virus; format: functional; summary of the method: as §3
Human alphaherpesvirus 1 [9] = assay: Evaluated for the minimum inhibitory concentration (MIC) in primary rabbit kidney (PRK) by 50% against herpes simplex virus type-1 (HSV-1) with strains McIntyre; format: functional; summary of the method: as §2
Vaccinia virus = assay: Evaluated for the minimum inhibitory concentration (MIC) in primary rabbit kidney (PRK) by 50% against vaccinia virus; format: functional; settings: Orthopoxvirus vaccinia; summary of the method: as §3
Mus musculus [10] = assay: Topical treatment of intracutaneous HSV-1(KOS) herpes simplex virus type 1 infection of Nu/nu mice for mean day of appearance of skin lesions and/or paralysis of the hind legs at 1% concentration (v/v in DMSO); format: functional; summary of the method: as §1
Mus musculus [11] = assay: Topical treatment of intracutaneous HSV-1(KOS) herpes simplex virus type 1 infection of Nu/nu mice for mean day of appearance of skin lesions and/or paralysis of the hind legs at 3% concentration (v/v in DMSO); format: functional; summary of the method: as §1
Oryctolagus cuniculus = species: Oryctolagus cuniculus; assay: Evaluated for the minimum cytotoxic concentration (MCC) upon preincubation of rabbit kidney cells in medium containing 10% fetal calf serum at 37 degree Celsius for 24 hr; format: functional; settings: Oryctolagus cuniculus, kidney; read-out: MCC
Summary of the method: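 Primary rabbit kidney cell cultures were exposed to compounds, some preincubated 24 h at 37 °C in medium with 10% fetal calf serum. The minimum cytotoxic concentration was the level causing a microscopically detectable change in normal cell morphology.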

Human alphaherpesvirus 1 [12] = assay: Evaluated for the minimum inhibitory concentration (MIC) in primary rabbit kidney (PRK) by 50% against TK- herpes simplex virus type 1 (TK- HSV-1) with strain VMW 1837; format: functional; summary of the method: as §3
Human alphaherpesvirus 2 [13] = assay: Evaluated for the minimum inhibitory concentration (MIC) in primary rabbit kidney (PRK) by 50% against herpes simplex virus type-2 (HSV-2) with strains G; format: functional; summary of the method: as §3
Mus musculus [14] = assay: Topical treatment of intracutaneous TK- herpes simplex virus type 1 of strain VMW 1837 infection of Nu/nu mice for mean day of appearance of skin lesions and/or paralysis of the hind legs at 0.3% concentration (v/v in DMSO); format: functional; summary of the method: as §1
Mus musculus [15] = assay: Topical treatment of intracutaneous TK- herpes simplex virus type 1 of strain VMW 1837 infection of Nu/nu mice for mean day of appearance of skin lesions and/or paralysis of the hind legs at 1% concentration (v/v in DMSO); format: functional; summary of the method: as §1
Human alphaherpesvirus 2 [16] = assay: Evaluated for the minimum inhibitory concentration (MIC) in primary rabbit kidney (PRK) by 50% against herpes simplex virus type-2 (HSV-2) with strains Lyons; format: functional; summary of the method: as §2

Q: Which pKa [1] does the source give for `CC(=O)O[C@H]1C[C@H](n2cc(C)c(=O)[nH]c2=O)O[C@@H]1COP(=O)(OC[C@H]1O[C@@H](n2cc(C)c(=O)[nH]c2=O)C[C@@H]1OC(C)=O)Oc1ccc([N+](=O)[O-])cc1` here?
A: Its pKa is 7.16.

Q: Which pKa [1] does the source give for `CC(=O)O[C@H]1C[C@H](n2cc(C)c(=O)[nH]c2=O)O[C@@H]1COP(=O)(OC[C@H]1O[C@@H](n2cc(C)c(=O)[nH]c2=O)C[C@@H]1OC(C)=O)Oc1ccc(Cl)cc1` here?
A: The pKa was 9.38.

Q: Which pKa [1] does the source give for `CC(=O)O[C@H]1C[C@H](n2cc(C)c(=O)[nH]c2=O)O[C@@H]1COP(=O)(OC[C@H]1O[C@@H](n2cc(C)c(=O)[nH]c2=O)C[C@@H]1OC(C)=O)Oc1ccccc1Cl` here?
A: Its pKa is 8.48.

Q: What does the source list for `O=c1[nH]c(=O)n([C@H]2C[C@H](O)[C@@H](CO)O2)cc1/C=C/Br` [BRIVUDINE]?
A: Mean day appearance of lesions (Mus musculus [2]): 10.8; MIC (Human alphaherpesvirus 2 [3]): 150 µg/mL (≈ 450 µM); Mean day appearance of lesions (Mus musculus [4]): 6.2; MIC (Human alphaherpesvirus 1 [5]): 0.02 µg/mL (≈ 0.06 µM); MIC (Human alphaherpesvirus 1 [6]): 200 µg/mL (≈ 600 µM); MIC (Human alphaherpesvirus 1 [7]): 0.02 µg/mL (≈ 0.06 µM); MIC [8]: > 400 µg/mL; MIC (Human alphaherpesvirus 1 [9]): 0.02 µg/mL (≈ 0.06 µM); MIC (Vaccinia virus): 7 µg/mL (≈ 21 µM); Mean day appearance of lesions (Mus musculus [10]): 9.4; Mean day appearance of lesions (Mus musculus [11]): 9.4; MCC (Oryctolagus cuniculus): > 400 µg/mL; MIC (Human alphaherpesvirus 1 [12]): 300 µg/mL (≈ 901 µM); MIC (Human alphaherpesvirus 2 [13]): 4 µg/mL (≈ 12 µM); Mean day appearance of lesions (Mus musculus [14]): 8.8; Mean day appearance of lesions (Mus musculus [15]): 9.7; MIC (Human alphaherpesvirus 2 [16]): 40 µg/mL (≈ 120 µM)

Q: For `CC(=O)O[C@H]1C[C@H](n2cc(C)c(=O)[nH]c2=O)O[C@@H]1COP(=O)(OC[C@H]1O[C@@H](n2cc(C)c(=O)[nH]c2=O)C[C@@H]1OC(C)=O)Oc1cc(Cl)ccc1Cl`, which pKa [1] is on record?
A: Its pKa is 7.5.
